Source: ChEMBL document CHEMBL5226313, “Discovery of an Orally Efficacious MYC Inhibitor for Liver Cancer Using a GNMT-Based High-Throughput Screening System and Structure-Activity Relationship Analysis” (J Med Chem, 2021)
The source made the active and inactive calls. No cut-off for these calls is given here.

Legend:
[1] = Cytotoxicity against human H7GPL cells at 10 uM measured after 72 hrs by MTS assay; assay type: toxicity, cell-based
Method in brief: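 H7GPL-1 cells seeded at 3 × 10³ per well overnight, then exposed to 10 μM compound for 72 h. Medium replaced with MTS/PMS reagent (20:1) and incubated 1.5 h at 37 °C in 5% CO2; absorbance read at 490 nm. Viability expressed relative to control, where 100% means no cytotoxicity.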

[2] = target: T1, Glycine N-methyltransferase (Homo sapiens) (UniProt Q14749); assay: Induction of GNMT in human H7GPL cells assessed as fold increase in promoter-driven luciferase reporter expression at 10 uM measured after 24 hrs by luminescence assay relative to control; assay type: cell-based; settings: filed as activator
T1 sequence (whole entry): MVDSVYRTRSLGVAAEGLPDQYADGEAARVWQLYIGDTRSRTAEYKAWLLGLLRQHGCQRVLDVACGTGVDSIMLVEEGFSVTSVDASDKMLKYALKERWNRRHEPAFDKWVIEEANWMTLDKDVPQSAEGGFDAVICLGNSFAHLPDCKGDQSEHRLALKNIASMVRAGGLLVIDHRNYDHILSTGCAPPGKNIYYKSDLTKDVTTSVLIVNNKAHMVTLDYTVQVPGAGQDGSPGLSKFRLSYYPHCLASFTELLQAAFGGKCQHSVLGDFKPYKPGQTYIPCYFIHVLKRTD

[3] = target: T1, Glycine N-methyltransferase (Homo sapiens); assay: Induction of GNMT in human H7GPL cells assessed as fold increase in promoter-driven luciferase reporter expression at 2.5 uM measured after 24 hrs by luminescence assay relative to control; assay type: cell-based; settings: filed as activator
Method in brief: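 H7GPL cells (Huh7 carrying a stable lentiviral GNMT promoter–luciferase reporter, kept in 1 μg/mL puromycin) treated with compound for 24 h, then luciferase measured. Luciferase activity normalised to cell viability and expressed as fold over solvent control; means ± SD, n = 3.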

[4] = system: Huh-7; assay: Antitumor activity against human Huh-7 cells xenografted in mouse tumor model assessed as reduction in tumor volume at 10 to 25 mg/kg, po treated for 30 days; assay type: functional, organism-based; settings: dose 10-25 mg/kg, time 30.0 day
Method in brief: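 Huh7 xenografts (1 × 10⁶ cells s.c., right flank) in female Balb/c nude mice aged 5–6 weeks. After tumors became palpable, mice were randomised and dosed orally every day at 10 or 25 mpk, or solvent; sorafenib 25 mpk as comparator. Caliper monitoring of tumor growth over about 4 weeks; mean ± SE, n = 6.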

[5] = system: Huh-7; assay: Antiproliferative activity against human Huh-7 cells assessed as inhibition of cell growth incubated for 72 hrs by Alamar blue assay; assay type: functional, cell-based; settings: dose 0.3-80 µM
Method in brief: (§1)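 Cells seeded in 96-well plates and exposed to a range of drug concentrations for 72 h; Alamar Blue added for a further 4 h. Viable cells expressed as percentage of solvent-treated control; means ± SD, n = 3. Cells kept in DMEM with 10% FBS, 2 mM L-glutamine, 0.1 mM non-essential amino acids and antibiotics at 37 °C in humidified CO2.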

[6] = system: Huh-7; assay: Effect on HDAC2 protein expression in human Huh-7 cells at 0.6 to 10 uM incubated for 24 hrs by immunoblot analysis; assay type: functional, cell-based; settings: dose 0.6-10 µM
Method in brief: (§2)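 Huh7 or HepG2 cells exposed to the indicated concentrations for 24 h. Lysates prepared in RIPA buffer with phosphatase inhibitors (10 mM Na3VO4, 1 mM NaF, 5 mM NaPPi) and protease inhibitor cocktail; protein quantified by Bio-Rad assay. HDAC1 and HDAC2 detected by immunoblot, with GAPDH as loading control.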

[7] = Toxicity in NOD-SCID mouse assessed as body weight at 10 to 25 mg/kg, po treated for 30 days; assay type: organism-based; settings: in vivo, 720 h, dose 10-25 mg/kg, time 30 day
Method in brief: (§3)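 Huh7 cells (1 × 10⁶) were injected subcutaneously into the right flank of five- to six-week-old female mice. Once tumours were palpable, mice were randomised and dosed orally every day for 30 days at 10 or 25 mpk, with vehicle and sorafenib (25 mpk) groups alongside. Survival, body weight, liver function tests and organ morphology were monitored during treatment.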

[8] = system: HepG2; assay: Effect on HDAC2 protein expression in human HepG2 cells at 0.6 to 10 uM incubated for 24 hrs by immunoblot analysis; assay type: functional, cell-based; settings: dose 0.6-10 µM; method in brief: as §2
[9] = system: Huh-7; assay: Effect on HDAC1 protein expression in human Huh-7 cells at 0.6 to 10 uM incubated for 24 hrs by immunoblot analysis; assay type: functional, cell-based; settings: dose 0.6-10 µM; method in brief: as §2
[10] = system: HepG2; assay: Inhibition of colony formation in human HepG2 cells after 10 days by crystal violet staining based assay; assay type: functional, cell-based; settings: dose 0.6-10 µM, time 10.0 day
Method in brief: (§4)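 Cells seeded at 1 × 10⁴ per well overnight in six-well plates, then exposed to the specified drug concentrations for 10 days at 37 °C in 5% CO2. Surviving colonies stained with crystal violet and counted; means ± SD, n = 3.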

[11] = system: Huh-7; assay: Inhibition of colony formation in human Huh-7 cells after 10 days by crystal violet staining based assay; assay type: functional, cell-based; settings: dose 0.6-10 µM, time 10.0 day; method in brief: as §4
[12] = system: HepG2; assay: Inhibition of MYC mRNA expression in human HepG2 cells at 0.6 to 10 uM incubated for 24 hrs by immunoblot analysis; assay type: functional, cell-based; settings: dose 0.6-10 µM, in the assay text read “qRT-PCR analysis” for “immunoblot analysis”
Method in brief: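 Huh7 or HepG2 cells treated with the indicated concentrations for 24 h. Myc mRNA measured by qRT-PCR and expressed as fold over solvent control; means ± SD, n = 3.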

[13] = Toxicity in NOD-SCID mouse assessed as survival at 10 to 25 mg/kg, po treated for 30 days; assay type: organism-based; settings: in vivo, 720 h, dose 10-25 mg/kg, time 30 day; method in brief: as §3
[14] = system: Hep 3B2; assay: Antiproliferative activity against human Hep3B cells assessed as inhibition of cell growth incubated for 72 hrs by Alamar blue assay; assay type: functional, cell-based; settings: dose 0.3-80 µM; method in brief: as §1
[15] = Toxicity in NOD-SCID mouse assessed as liver function at 10 to 25 mg/kg, po treated for 30 days; assay type: organism-based; settings: in vivo, 720 h, dose 10-25 mg/kg, time 30 day; method in brief: as §3
[16] = system: Huh-7; assay: Reduction in MYC protein expression in tumor of mouse xenografted with human Huh-7 cells at 10 to 25 mg/kg, po treated for 30 days; assay type: functional, organism-based; settings: dose 10-25 mg/kg, time 30.0 day
Method in brief: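 Tumors taken from Huh7 xenografted nude mice dosed orally every day at 10 or 25 mpk. Tumor lysates prepared in RIPA buffer containing phosphatase and protease inhibitors. MYC and GNMT detected by immunoblot with β-actin as loading control; n = 6 mice per group.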

[17] = Toxicity in NOD-SCID mouse assessed as organ morphology at 10 to 25 mg/kg, po treated for 30 days; assay type: organism-based; settings: in vivo, 720 h, dose 10-25 mg/kg, time 30 day; method in brief: as §3
[18] = system: HepG2; assay: Effect on HDAC1 protein expression in human HepG2 cells at 0.6 to 10 uM incubated for 24 hrs by immunoblot analysis; assay type: functional, cell-based; settings: dose 0.6-10 µM; method in brief: as §2
[19] = system: HepG2; assay: Antiproliferative activity against human HepG2 cells assessed as inhibition of cell growth incubated for 72 hrs by Alamar blue assay; assay type: functional, cell-based; settings: dose 0.3-80 µM; method in brief: as §1
[20] = Drug uptake in NOD-SCID mouse assessed as compound level in liver tissue at 25 mg/kg, po treated for 30 days; settings: in vivo, 720 h
[21] = system: Huh-7; assay: Increase in p21 expression in human Huh-7 cells at 0.6 to 10 uM incubated for 24 hrs by qRT-PCR analysis; settings: dose 0.6-10 µM
[22] = system: Huh-7; assay: Induction of GNMT protein expression in human Huh-7 cells at 2.5 uM measured after 24 hrs; assay type: functional, cell-based
[23] = system: Huh-7; assay: Antitumor activity against human Huh-7 cells xenografted in mouse tumor model assessed as inhibition of tumor growth at 25 to 300 mg/kg, po treated for 30 days; assay type: functional, organism-based; settings: dose 25-300 mg/kg, time 30.0 day
Method in brief: (§5)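 Female Balb/c nude mice, 5–6 weeks old, injected subcutaneously in the right flank with 1 × 10⁶ Huh7 cells. Once tumors were palpable, animals were randomised and dosed orally every day for 30 days at 25, 100 or 300 mpk, or vehicle; sorafenib 25 mpk as reference group. Tumors measured by caliper throughout; body weight recorded during treatment.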

[24] = target: T1, Glycine N-methyltransferase (Homo sapiens); assay: Induction of GNMT in human H7GPL cells assessed as fold increase in promoter-driven luciferase reporter expression measured after 24 hrs by luminescence assay relative to control; assay type: cell-based; settings: filed as activator, dose 0.15-10 µM
[25] = system: Huh-7; assay: Induction of GNMT mRNA expression in human Huh-7 cells at 2.5 uM measured after 24 hrs by qRT-PCR analysis; assay type: functional, cell-based
Method in brief: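 Huh7 cells exposed to 2.5 μM for 24 h, then RNA harvested. GNMT mRNA quantified by qRT-PCR, normalised to an internal control and expressed as fold over solvent control; means ± SD, n = 3.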

[26] = Toxicity in mouse xenografted with human Huh-7 cells assessed as body weight at 25 to 300 mg/kg, po treated for 30 days; assay type: organism-based; settings: in vivo, 720 h, dose 25-300 mg/kg, time 30 day; method in brief: as §5

SMILES | fold change (FC) [2] | fold change (FC) [3] | other results
Cc1ccc(COc2ccc3ccc(=O)oc3c2)cc1 | – | – | Activity [1]: Non-Toxic
O=C(N/N=C/c1cccs1)c1cc2ccccc2cc1O | 1.36 | 0.12 | –
O=C(N/N=C/c1ccc[nH]1)c1cc2ccccc2cc1O | 1.56 | 1.19 | –
C/C(=N\NC(=O)c1cccnc1N)c1ccccn1 | 8.26 | 11.1 | inhibition [4]: Active; Activity [5]: Dose-Dependent Effect; Activity [6]: inactive; Activity [7]: Non-Toxic; Activity [8]: inactive; Activity [9]: inactive; inhibition [10]: Dose-Dependent Effect; inhibition [11]: Dose-Dependent Effect; inhibition [12]: Active; Activity [13]: Non-Toxic; Activity [14]: Dose-Dependent Effect; Activity [15]: Non-Toxic; Activity [16]: Active; Activity [17]: Non-Toxic; Activity [18]: inactive; Activity [19]: Dose-Dependent Effect; Drug uptake [20]: Active; Activity [21]: Active
C/C(=N\NC(=O)c1cc2ccccc2cc1O)c1ccccn1 | – | 6.7 | Activity [22]: Active; inhibition [23]: Active; Activity [24]: Dose-Dependent Effect; Activity [25]: Active; Activity [1]: Non-Toxic; Activity [26]: Non-Toxic
c1ccc(OCc2nc3ccccc3s2)cc1 [2-(PHENOXYMETHYL)BENZOTHIAZOLE] | – | – | Activity [1]: Non-Toxic
O=C(N/N=C/c1ccc2ccccc2n1)c1cc2ccccc2cc1O | 1.01 | 1.11 | –
C/C(=N\NC(=O)c1cc2ccccc2cc1O)c1cccs1 | 1.42 | 1.24 | –
C/C(=N\NC(=O)c1cc2ccccc2cc1O)c1ccc([N+](=O)[O-])cc1 | 0.9 | 1.01 | –
C/C(=N\NC(=O)c1cc2ccccc2cc1O)c1ccc2ccccc2n1 | 0.99 | 3.31 | –
C/C(=N\NC(=O)c1c(O)cccc1O)c1ccccn1 | 11 | 0.61 | –
c1ccc(-n2ncc3c(N4CCC5(CC4)OCCO5)ncnc32)cc1 | – | – | Activity [1]: Non-Toxic
O=C(NN=C(c1ccccn1)c1ccccn1)c1ccccc1O | 5.86 | 4.55 | –
C/C(=N\NC(=O)c1ccccc1O)c1ccccn1 | 9.79 | 0.38 | –
O=C(N/N=C/c1ccccn1)c1ccccc1O | 0.88 | 1.4 | –
COc1ccc(/C(C)=N/NC(=O)c2cc3ccccc3cc2O)cc1 | 0.9 | 1.2 | –
C/C(=N\NC(=O)c1cc2ccccc2cc1O)c1ccco1 | 1.18 | 1.42 | –
C/C(=N\NC(=O)c1cc2ccccc2cc1O)c1ccc[nH]1 | 1.04 | 1.22 | –
C/C(=N\NC(=O)c1ccc(O)cc1O)c1ccccn1 | 1.5 | 4.88 | –
C/C(=N\NC(=O)c1ccccc1N)c1ccccn1 | 11 | 0.93 | –
C/C(=N\NC(=O)c1cc2ccccc2cc1O)c1ccccc1 | 1.37 | 1.16 | –
C/C(=N\NC(=O)c1ccccc1)c1ccccn1 | 6.96 | 0.59 | –
C/C(=N\NC(=O)c1cc2ccccc2cc1O)c1cccnc1 | 1.15 | 1.33 | –
C/C(=N\NC(=O)c1cccc(O)c1)c1ccccn1 | 6.66 | 13.3 | –
COc1ccccc1C(=O)N/N=C(\C)c1ccccn1 | 1.31 | 1.72 | –
O=C(N/N=C/c1ccco1)c1cc2ccccc2cc1O | 1.04 | 1.22 | –
O=C(NN=C(c1ccccn1)c1ccccn1)c1ccc(O)cc1O | 1.14 | 4.7 | –
O=C(N/N=C/c1ccccn1)c1cc2ccccc2cc1O | 1.09 | 1.79 | –
O=C(NN=C(c1ccccn1)c1ccccn1)c1cc2ccccc2cc1O | 5.94 | 7.56 | –
